Measurements published in PubChem BioAssay AID2657 (Broad Institute, 2010).

System: platelets, SFLLRN actin polymerization, FITC-phalloidin flow
Test: inhibition of SFLLRN-induced platelet actin polymerization, late-stage follow-up, selectivity assay for platelet granule secretion inhibitor project, cell-based, FITC-phalloidin flow cytometry, repeated runs (AID 2657)
Details: at 10 µM; hits give high values
Procedure, shortened: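 Test system: Gel-filtered platelets | Also added: SFLLRN agonist peptide at 5 µM, or no agonist | Dosing: 10 µM compound, single dose | Times: Compound 20 min then SFLLRN 15 min, both 37 °C | Detection: Flow cytometry of fixed, permeabilized platelets stained with FITC-phalloidin | Controls: DMSO-only wells at 0.3% as neutral control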

SMILES | inhibition [%]
Cc1ccc(-n2c(N)c(C#N)c(-c3ccccc3)c(C#N)c2=O)cc1 | 99
C/C(=N/NC(=O)C1CCCC1)c1ccc(NC(=O)C(F)(F)F)cc1 | 73.5
